Measurements: ChEMBL document CHEMBL4376874, “Discovery of Potent and Selective Epidermal Growth Factor Receptor (EGFR) Bifunctional Small-Molecule Degraders” (J Med Chem, 2020)
Activity calls are given as the source filed them. No cut-off for these calls is given here.

Tests used:
[1] = system: Protein cereblon/Epidermal growth factor receptor (Homo sapiens), P00533+Q96SW2 [L858R]; assay: Protac activity at CRBN/EGFR L858R mutant in human H3255 cells assessed as induction of EGFR degradation treated 8 hrs post serum starvation measured after 16 hrs by Western blot analysis; type: cell-based
[2] = system: Protein cereblon/Epidermal growth factor receptor (Homo sapiens), P00533+Q96SW2 [UNDEFINED MUTATION]; assay: Protac activity at CRBN/EGFR exon 19 deletion mutant in human HCC827 cells assessed as reduction in AKT phosphorylation up to 10 uM treated 8 hrs post serum starvation measured after 16 hrs by Western blot analysis; type: cell-based
Summary of the method: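 Cultured to 80% confluence in RPMI/1640 with 20% FBS at 37 °C and 5% CO2, then switched to serum-free medium for 8 h. Degraders were added over a concentration range up to 10 μM for 16 h, with gefitinib at 1 μM as reference. Lysates in Laemmli buffer were immunoblotted for EGFR, p-EGFR and p-AKT. DC50 came from band quantification by nonlinear regression (variable slope).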

[3] = system: Protein cereblon/Epidermal growth factor receptor (Homo sapiens), P00533+Q96SW2 [UNDEFINED MUTATION]; assay: Protac activity at CRBN/EGFR exon 19 deletion mutant in human HCC827 cells assessed as time required to induce 50% EGFR degradation at 100 nM treated 8 hrs post serum starvation by Western blot analysis; type: cell-based
Summary of the method: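 After 8 h serum starvation, cells got 100 nM degrader and were collected at serial time points for Western blot of EGFR and downstream signaling.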

[4] = system: Protein cereblon/Epidermal growth factor receptor (Homo sapiens), P00533+Q96SW2 [L858R]; assay: Protac activity at CRBN/EGFR L858R mutant in human H3255 cells assessed as induction of EGFR degradation at 0.1 to 1 uM incubated for 8 hrs in absence of FBS by Western blot analysis; type: cell-based
[5] = system: Protein cereblon/Epidermal growth factor receptor (Homo sapiens), P00533+Q96SW2 [L858R]; assay: Protac activity at CRBN/EGFR L858R mutant in human H3255 cells assessed as induction of EGFR degradation at 100 nM measured after 8 hrs in presence of CRBN E3 ligase binder thalidomide by Western blot analysis; type: cell-based
[6] = system: Protein cereblon/Epidermal growth factor receptor (Homo sapiens), P00533+Q96SW2 [L858R]; assay: Protac activity at CRBN/EGFR L858R mutant in human H3255 cells assessed as induction of EGFR degradation at 100 nM measured after 8 hrs in presence of negative control MS154N by Western blot analysis; type: cell-based
[7] = system: Protein cereblon/Epidermal growth factor receptor (Homo sapiens), P00533+Q96SW2 [UNDEFINED MUTATION]; assay: Reversible protac activity at CRBN/EGFR exon 19 deletion mutant in human HCC827 cells assessed as recovery of EGFR degradation at 100 nM preincubated for 12 hrs followed by compound washout and measured after 24 hrs by Western blot analysis; type: cell-based
Summary of the method: (§1)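 Cells were serum-starved 8 h, then given degrader for 12 h. They were washed three times with PBS and harvested at the indicated time points after washout. EGFR, p-EGFR and p-AKT were read by Western blot.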

[8] = system: Protein cereblon/Epidermal growth factor receptor (Homo sapiens), P00533+Q96SW2 [UNDEFINED MUTATION]; assay: Reversible protac activity at CRBN/EGFR exon 19 deletion mutant in human HCC827 cells assessed as recovery of EGFR phosphorylation at 100 nM preincubated for 12 hrs followed by compound washout and measured after 24 hrs by Western blot analysis; type: cell-based; summary of the method: as §1
[9] = system: Protein cereblon/Epidermal growth factor receptor (Homo sapiens), P00533+Q96SW2 [L858R]; assay: Reversible protac activity at CRBN/EGFR L858R mutant in human H3255 cells assessed as recovery of EGFR phosphorylation at 100 nM preincubated for 12 hrs followed by compound washout and measured up to 48 hrs by Western blot analysis; type: cell-based; summary of the method: as §1
[10] = Cmax in Swiss albino mouse at 50 mg/kg, ip measured after 8 hrs; type: ADME, organism-based; design: dose 50 mg/kg, route intraperitoneal; conditions: in vivo

Chain of Protein cereblon/Epidermal growth factor receptor (Homo sapiens), P00533+Q96SW2 [UNDEFINED MUTATION] (P00533 whole entry, looked up, stated change not applied): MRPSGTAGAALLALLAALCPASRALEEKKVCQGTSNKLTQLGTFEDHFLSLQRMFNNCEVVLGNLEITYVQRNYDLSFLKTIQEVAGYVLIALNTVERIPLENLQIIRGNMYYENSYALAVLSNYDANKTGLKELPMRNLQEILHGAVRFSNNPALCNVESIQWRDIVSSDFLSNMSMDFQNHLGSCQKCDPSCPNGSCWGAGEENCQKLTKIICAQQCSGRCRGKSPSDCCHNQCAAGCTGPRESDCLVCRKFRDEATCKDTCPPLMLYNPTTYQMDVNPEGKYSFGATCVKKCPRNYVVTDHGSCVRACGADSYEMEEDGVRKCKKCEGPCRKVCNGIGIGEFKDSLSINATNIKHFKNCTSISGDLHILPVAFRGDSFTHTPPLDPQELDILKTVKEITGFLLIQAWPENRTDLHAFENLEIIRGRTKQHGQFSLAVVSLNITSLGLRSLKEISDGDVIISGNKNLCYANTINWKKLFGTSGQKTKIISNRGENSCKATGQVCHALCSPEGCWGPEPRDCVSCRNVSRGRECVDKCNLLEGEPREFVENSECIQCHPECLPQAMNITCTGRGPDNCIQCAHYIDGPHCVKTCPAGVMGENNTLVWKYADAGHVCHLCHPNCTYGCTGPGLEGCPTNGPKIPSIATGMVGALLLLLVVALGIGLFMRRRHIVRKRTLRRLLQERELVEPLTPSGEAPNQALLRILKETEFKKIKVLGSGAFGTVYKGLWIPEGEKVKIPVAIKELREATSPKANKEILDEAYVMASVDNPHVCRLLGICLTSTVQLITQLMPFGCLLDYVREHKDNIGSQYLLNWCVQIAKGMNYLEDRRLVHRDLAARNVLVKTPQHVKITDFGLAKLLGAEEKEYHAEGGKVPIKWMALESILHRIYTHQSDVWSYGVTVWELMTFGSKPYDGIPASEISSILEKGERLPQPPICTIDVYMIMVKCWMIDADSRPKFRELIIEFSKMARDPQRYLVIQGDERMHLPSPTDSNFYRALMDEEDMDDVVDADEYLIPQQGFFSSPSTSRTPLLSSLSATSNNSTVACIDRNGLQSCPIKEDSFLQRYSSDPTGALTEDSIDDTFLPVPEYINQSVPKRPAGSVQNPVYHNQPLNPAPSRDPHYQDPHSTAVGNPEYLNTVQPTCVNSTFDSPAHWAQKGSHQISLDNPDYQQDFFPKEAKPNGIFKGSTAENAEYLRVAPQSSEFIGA
Chain of Protein cereblon/Epidermal growth factor receptor (Homo sapiens), P00533+Q96SW2 [UNDEFINED MUTATION] (Q96SW2 whole entry, looked up, stated change not applied): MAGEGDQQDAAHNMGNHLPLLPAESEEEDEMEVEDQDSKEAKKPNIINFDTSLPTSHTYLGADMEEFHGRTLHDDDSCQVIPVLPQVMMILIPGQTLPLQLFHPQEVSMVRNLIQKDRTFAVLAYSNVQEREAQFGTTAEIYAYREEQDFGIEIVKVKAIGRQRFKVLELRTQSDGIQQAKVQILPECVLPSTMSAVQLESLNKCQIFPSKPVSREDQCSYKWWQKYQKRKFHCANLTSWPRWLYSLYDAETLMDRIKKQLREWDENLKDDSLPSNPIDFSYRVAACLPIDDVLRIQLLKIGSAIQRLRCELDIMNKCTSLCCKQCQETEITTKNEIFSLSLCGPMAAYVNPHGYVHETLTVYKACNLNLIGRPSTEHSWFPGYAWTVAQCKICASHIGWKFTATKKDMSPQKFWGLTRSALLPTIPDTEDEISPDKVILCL

In the case of `COc1cc2ncnc(Nc3ccc(F)c(Cl)c3)c2cc1OCCCN1CCN(CCC(=O)NCCCCCCCCOc2cccc3c2C(=O)N(C2CCC(=O)NC2=O)C3=O)CC1` (stereo not given), the Activity [1] was “Dose-dependent effect”, the Activity [2] was “Active” and the T1/2 [3] was 3.5 h. The Activity [4] was “Active”, the Activity [5] was “inactive” and the Activity [6] was “inactive”. For the same compound, the Activity [7] was “Active”, the Activity [8] was “Active” and the Activity [9] was “Active”. For the same compound, the Cmax [10] was 500 nM.
